Key:
Liver microsome [1] = test: Covalent binding in human liver microsomes measured per mg of protein using radiolabelled compound at 10 uM after 1 hr incubation by liquid scintillation counting
CYP3A4 [2] = molecular target: T1, CYP3A4 (Homo sapiens, UniProt P08684); test: in vitro
[3] = Intrinsic clearance for reactive metabolites formation assessed as summation of [3H]GSH adduct formation rate-based reactive metabolites formation and cytochrome P450 (unknown origin) inactivation rate-based reactive metabolites formation; conditions: human
CYP2C9 = CYP2C9 (Homo sapiens, UniProt P11712); test: in vitro
CYP2C9, sequence (P11712 whole entry): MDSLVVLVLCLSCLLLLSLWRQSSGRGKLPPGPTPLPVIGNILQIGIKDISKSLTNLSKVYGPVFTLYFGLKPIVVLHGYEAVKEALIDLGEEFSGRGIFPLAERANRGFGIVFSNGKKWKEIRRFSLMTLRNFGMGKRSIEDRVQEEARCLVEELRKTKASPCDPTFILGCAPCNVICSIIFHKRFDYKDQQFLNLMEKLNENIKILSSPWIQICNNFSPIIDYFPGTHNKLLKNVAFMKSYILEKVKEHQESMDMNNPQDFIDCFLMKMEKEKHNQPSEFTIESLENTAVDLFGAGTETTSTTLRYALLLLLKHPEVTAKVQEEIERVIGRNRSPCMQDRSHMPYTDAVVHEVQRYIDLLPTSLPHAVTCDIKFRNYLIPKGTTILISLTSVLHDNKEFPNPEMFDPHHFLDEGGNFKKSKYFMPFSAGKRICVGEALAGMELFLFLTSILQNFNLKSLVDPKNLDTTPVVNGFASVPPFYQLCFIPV

CYP2C8 [4] = molecular target: T2, CYP2C8 (Homo sapiens, UniProt P10632); test: Time dependent inhibition of CYP2C8 (unknown origin) at 30 uM by LC/MS system; assay type: ADME
T2 sequence (P10632 whole entry): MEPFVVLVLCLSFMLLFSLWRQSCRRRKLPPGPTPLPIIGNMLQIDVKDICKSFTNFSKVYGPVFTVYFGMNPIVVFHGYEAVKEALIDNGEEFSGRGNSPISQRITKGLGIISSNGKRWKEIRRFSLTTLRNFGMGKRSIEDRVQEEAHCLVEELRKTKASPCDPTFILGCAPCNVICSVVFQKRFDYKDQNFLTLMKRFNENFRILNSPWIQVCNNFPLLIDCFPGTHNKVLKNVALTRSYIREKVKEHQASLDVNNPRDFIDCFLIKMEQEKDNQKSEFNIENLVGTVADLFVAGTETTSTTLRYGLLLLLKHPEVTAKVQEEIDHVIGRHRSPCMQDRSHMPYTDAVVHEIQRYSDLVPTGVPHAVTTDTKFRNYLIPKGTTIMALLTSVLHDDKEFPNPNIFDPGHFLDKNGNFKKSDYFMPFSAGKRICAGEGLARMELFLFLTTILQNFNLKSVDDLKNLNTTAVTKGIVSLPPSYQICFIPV
Summary of the method: (§1)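 CYP2C8 in human liver microsomes (1.0 mg/mL in preincubation), 0.1 M sodium phosphate, NADPH-generating system. Preincubation 0 or 30 min, then ten-fold dilution into incubation with 10 μM paclitaxel (final) for 10 min. Activity is taken relative to the matched no-inhibitor control. % inactivation = 100 × [1 − %control(30 min)/%control(0 min)]; threshold 10%.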

Liver microsome [5] = conditions: human, microsomes, 100 µM
CYP2D6 [6] = molecular target: T3, CYP2D6 (Homo sapiens, UniProt P10635); test: Time dependent inhibition of CYP2D6 (unknown origin) at 10 uM by LC/MS system; assay type: ADME
T3 sequence (P10635 whole entry): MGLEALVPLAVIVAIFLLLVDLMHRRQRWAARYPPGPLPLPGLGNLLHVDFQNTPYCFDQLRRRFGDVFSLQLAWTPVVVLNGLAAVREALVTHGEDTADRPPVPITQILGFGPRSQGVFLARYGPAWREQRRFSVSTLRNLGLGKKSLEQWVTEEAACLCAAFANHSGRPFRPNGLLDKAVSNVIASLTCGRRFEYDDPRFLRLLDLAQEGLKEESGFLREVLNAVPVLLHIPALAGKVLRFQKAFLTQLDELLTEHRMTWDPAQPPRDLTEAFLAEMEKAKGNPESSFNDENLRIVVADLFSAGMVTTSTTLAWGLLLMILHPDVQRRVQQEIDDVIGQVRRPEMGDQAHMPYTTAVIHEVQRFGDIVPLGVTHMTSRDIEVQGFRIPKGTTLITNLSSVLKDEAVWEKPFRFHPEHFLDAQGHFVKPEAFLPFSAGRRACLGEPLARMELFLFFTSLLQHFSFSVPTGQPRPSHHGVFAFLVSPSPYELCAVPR
Summary of the method: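 CYP2D6 activity was measured with 30 μM dextromethorphan (final) after 0 or 30 min preincubation of compound with human liver microsomes (1.0 mg/mL) and NADPH-generating system in 0.1 M sodium phosphate. A ten-fold dilution was followed by a 10-min incubation. % inactivation = 100 × [1 − %control(30 min)/%control(0 min)]; threshold 10%.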

CYP1A2 = molecular target: T4, CYP1A2 (Homo sapiens, UniProt P05177); test: in vitro
T4 sequence (P05177 whole entry): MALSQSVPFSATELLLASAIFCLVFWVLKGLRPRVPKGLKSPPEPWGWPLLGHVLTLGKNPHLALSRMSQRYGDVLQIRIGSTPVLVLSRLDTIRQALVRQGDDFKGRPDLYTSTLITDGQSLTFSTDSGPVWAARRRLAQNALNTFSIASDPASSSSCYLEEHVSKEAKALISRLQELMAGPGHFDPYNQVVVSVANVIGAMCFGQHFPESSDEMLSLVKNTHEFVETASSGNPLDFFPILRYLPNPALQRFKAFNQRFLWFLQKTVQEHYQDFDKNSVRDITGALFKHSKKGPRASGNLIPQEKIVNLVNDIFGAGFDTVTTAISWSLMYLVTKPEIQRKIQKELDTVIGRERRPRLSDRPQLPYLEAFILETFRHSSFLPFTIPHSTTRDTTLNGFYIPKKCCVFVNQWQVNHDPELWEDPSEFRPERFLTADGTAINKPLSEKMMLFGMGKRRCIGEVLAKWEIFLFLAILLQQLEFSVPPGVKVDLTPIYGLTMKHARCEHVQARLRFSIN

CYP2C19 = CYP2C19 (Homo sapiens, UniProt P33261); test: in vitro
CYP2C19, sequence (P33261 whole entry): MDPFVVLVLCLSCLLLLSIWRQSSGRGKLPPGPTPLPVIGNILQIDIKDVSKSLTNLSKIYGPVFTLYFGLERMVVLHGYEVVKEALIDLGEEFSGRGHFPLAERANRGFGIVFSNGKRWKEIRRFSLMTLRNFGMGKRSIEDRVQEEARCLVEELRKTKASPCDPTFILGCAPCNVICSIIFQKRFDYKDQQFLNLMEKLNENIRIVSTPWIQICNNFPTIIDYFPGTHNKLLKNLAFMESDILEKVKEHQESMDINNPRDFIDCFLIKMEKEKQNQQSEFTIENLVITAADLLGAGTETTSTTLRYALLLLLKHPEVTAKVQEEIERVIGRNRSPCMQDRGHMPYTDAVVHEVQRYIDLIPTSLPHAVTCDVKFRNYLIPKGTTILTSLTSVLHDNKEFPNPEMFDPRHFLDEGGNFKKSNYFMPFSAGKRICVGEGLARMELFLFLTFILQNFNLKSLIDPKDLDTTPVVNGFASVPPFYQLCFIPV

Liver microsome [7] = test: Metabolic activation in human liver microsomes assessed as [3H]GSH adduct formation rate measured per mg of protein at 100 uM by [3H]GSH trapping assay
CYP2B6 [8] = molecular target: T5, CYP2B6 (Homo sapiens, UniProt P20813); test: in vitro
T5 sequence (P20813 whole entry): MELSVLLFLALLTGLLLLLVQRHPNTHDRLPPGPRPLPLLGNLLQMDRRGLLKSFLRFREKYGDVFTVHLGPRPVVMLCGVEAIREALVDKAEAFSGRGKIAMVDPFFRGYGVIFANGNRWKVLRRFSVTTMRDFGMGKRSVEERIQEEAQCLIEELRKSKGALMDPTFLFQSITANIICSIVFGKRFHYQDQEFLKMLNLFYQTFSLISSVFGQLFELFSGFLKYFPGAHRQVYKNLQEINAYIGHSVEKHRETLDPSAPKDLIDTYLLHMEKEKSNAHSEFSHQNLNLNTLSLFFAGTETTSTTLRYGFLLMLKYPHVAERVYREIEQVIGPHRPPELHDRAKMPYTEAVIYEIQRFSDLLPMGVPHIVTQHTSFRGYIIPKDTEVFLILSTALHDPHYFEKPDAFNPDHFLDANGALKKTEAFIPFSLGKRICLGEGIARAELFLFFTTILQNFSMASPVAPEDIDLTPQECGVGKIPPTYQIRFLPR

CYP2D6 [9] = molecular target: T3, CYP2D6; test: in vitro
CYP2C8 [10] = molecular target: T2, CYP2C8; test: in vitro
[11] = Intrinsic clearance for reactive metabolites formation per mg of protein based on cytochrome P450 (unknown origin) inactivation rate by TDI assay; conditions: human
CYP2C8 [12] = molecular target: T2, CYP2C8; test: Time dependent inhibition of CYP2C8 (unknown origin) at 10 uM by LC/MS system; assay type: ADME
Summary of the method: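 CYP2C8 in human liver microsomes (1.0 mg/mL in preincubation), 0.1 M sodium phosphate, NADPH-generating system. Preincubation 0 or 30 min, then ten-fold dilution into incubation with 10 μM paclitaxel (final) for 10 min.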

CYP3A4 [13] = molecular target: T1, CYP3A4; test: Time dependent inhibition of CYP3A4 (unknown origin) at 10 uM by LC/MS system; assay type: ADME
Summary of the method: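 CYP3A4: human liver microsomes at 0.5 mg/mL in preincubation, 0.1 M sodium phosphate, NADPH-generating system, 0 or 30 min. Ten-fold dilution into incubation with 2.5 μM midazolam (final), 10 min. Each value is relative to the matched control without inhibitor. % enzyme inactivation = 100 × [1 − %control(30 min)/%control(0 min)]; 10% threshold.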

CYP2C8 [14] = molecular target: T2, CYP2C8; test: Time dependent inhibition of CYP2C8 (unknown origin) at 3 uM by LC/MS system; assay type: ADME; summary of the method: as §1
CYP2B6 [15] = molecular target: T5, CYP2B6; test: Time dependent inhibition of CYP2B6 (unknown origin) at 10 uM by LC/MS system; assay type: ADME
Summary of the method: as §1, with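 “CYP2B6” for “CYP2C8”, “solution containing 50” for “with 10”, “bupropion” for “paclitaxel”, “expressed as percent of” for “taken relative to”, “control(30 min)/control(0” for “%control(30 min)/%control(0”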

T1 sequence (P08684 whole entry): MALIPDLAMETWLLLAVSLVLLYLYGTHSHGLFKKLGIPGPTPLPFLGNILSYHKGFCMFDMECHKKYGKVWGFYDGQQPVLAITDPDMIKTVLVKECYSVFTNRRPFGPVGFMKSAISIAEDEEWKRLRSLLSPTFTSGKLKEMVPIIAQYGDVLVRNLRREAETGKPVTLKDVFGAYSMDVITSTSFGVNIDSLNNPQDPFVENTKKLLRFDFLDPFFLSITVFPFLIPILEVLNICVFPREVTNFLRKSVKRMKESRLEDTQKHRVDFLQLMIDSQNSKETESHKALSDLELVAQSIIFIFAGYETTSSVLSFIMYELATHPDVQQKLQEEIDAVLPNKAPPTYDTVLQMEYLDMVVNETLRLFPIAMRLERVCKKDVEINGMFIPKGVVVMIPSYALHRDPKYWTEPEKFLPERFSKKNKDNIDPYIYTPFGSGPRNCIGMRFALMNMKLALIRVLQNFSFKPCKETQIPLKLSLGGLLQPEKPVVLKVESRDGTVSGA

Row | Structure (SMILES) | PB (Liver microsome [1]) | inhibition at 100 µM (CYP3A4 [2]) | clearance [3] | inhibition at 100 µM (CYP2C9) | inhibition at 30 µM (CYP2C8 [4]) | CLH (Liver microsome [5]) | inhibition at 10 µM (CYP2D6 [6]) | inhibition at 100 µM (CYP1A2) | inhibition at 100 µM (CYP2C19; microsomes) | Drug metabolism (Liver microsome [7]) | inhibition at 100 µM (CYP2B6 [8]) | inhibition at 100 µM (CYP2D6 [9]) | inhibition at 100 µM (CYP2C8 [10]) | clearance [11] | inhibition at 100 µM (CYP2C19; human liver microsomes) | inhibition at 10 µM (CYP2C8 [12]) | inhibition at 10 µM (CYP3A4 [13]) | inhibition at 3 µM (CYP2C8 [14]) | inhibition at 10 µM (CYP2B6 [15])
1 | CCN(CC)Cc1cc(Nc2ccnc3cc(Cl)ccc23)ccc1O [AMODIAQUINE] | 208.1 pmol | < 10% | 0.021 µL/min/mg | < 10% | < 10% | 0.021 µL/min/mg | < 10% | < 10% | < 10% | 2.1 pmol/min | < 10% | – | – | – | – | – | – | – | –
2 | Cc1cc2c(s1)Nc1ccccc1N=C2N1CCN(C)CC1 [OLANZAPINE] | 138.9 pmol | < 10% | 0.119 µL/min/mg | < 10% | – | 0.113 µL/min/mg | – | < 10% | – | 11.3 pmol/min | < 10% | 63% | < 10% | 0.006 µL/min/mg | < 10% | – | – | – | –
3 | Cc1ccnc2c1NC(=O)c1cccnc1N2C1CC1 [NEVIRAPINE] | 19.1 pmol | < 10% | 0.013 µL/min/mg | < 10% | – | 0.012 µL/min/mg | – | < 10% | – | 1.2 pmol/min | < 10% | < 10% | < 10% | 0.001 µL/min/mg | 12% | – | – | – | –
4 | CC/C(=C(\c1ccccc1)c1ccc(OCCN(C)C)cc1)c1ccccc1 [TAMOXIFEN] | 11.5 pmol | < 10% | – | – | – | – | – | < 10% | < 10% | metabolite_not_detected | < 10% | – | – | – | – | < 10% | – | – | –
5 | CC(C)C(=O)Nc1ccc([N+](=O)[O-])c(C(F)(F)F)c1 [FLUTAMIDE] | 178 pmol | < 10% | 0.02 µL/min/mg | < 10% | – | 0.02 µL/min/mg | – | < 10% | – | 2 pmol/min | < 10% | < 10% | < 10% | – | < 10% | – | – | – | –
6 | O=C1NC(=O)C(c2ccccc2)(c2ccccc2)N1 [PHENYTOIN] | 4.4 pmol | < 10% | 0.012 µL/min/mg | < 10% | – | 0.012 µL/min/mg | – | < 10% | < 10% | 1.2 pmol/min | < 10% | < 10% | < 10% | – | – | – | – | – | –
7 | NC(=O)N1c2ccccc2C=Cc2ccccc21 [CARBAMAZEPINE] | 3.3 pmol | – | – | < 10% | – | – | – | < 10% | < 10% | metabolite_not_detected | < 10% | < 10% | < 10% | – | – | – | < 10% | – | –
8 | CCc1oc2ccccc2c1C(=O)c1cc(Br)c(O)c(Br)c1 [BENZBROMARONE] | 389.9 pmol | – | 0.032 µL/min/mg | – | – | 0.03 µL/min/mg | – | 12% | – | 3 pmol/min | – | < 10% | – | 0.002 µL/min/mg | < 10% | – | < 10% | < 10% | < 10%
9 | CN(CCOc1ccc(CC2SC(=O)NC2=O)cc1)c1ccccn1 (configuration not stated) [ROSIGLITAZONE] | 516.1 pmol | – | 0.048 µL/min/mg | < 10% | – | 0.022 µL/min/mg | – | < 10% | – | 2.2 pmol/min | < 10% | – | – | 0.028 µL/min/mg | < 10% | < 10% | – | – | –
10 | CC(=O)CC(c1ccccc1)c1c(O)c2ccccc2oc1=O (configuration not stated) [WARFARIN] | 15.9 pmol | < 10% | 0.003 µL/min/mg | < 10% | – | – | – | 19% | – | metabolite_not_detected | < 10% | < 10% | < 10% | 0.003 µL/min/mg | < 10% | – | – | – | –
11 | CCc1ccc(CCOc2ccc(CC3SC(=O)NC3=O)cc2)nc1 (configuration not stated) [PIOGLITAZONE] | 353 pmol | 61% | 0.036 µL/min/mg | < 10% | < 10% | – | – | < 10% | – | metabolite_not_detected | 38% | < 10% | – | 0.036 µL/min/mg | < 10% | – | – | – | –
12 | CC(=O)Nc1ccc(O)cc1 [ACETAMINOPHEN] | – | – | – | < 10% | – | – | – | < 10% | – | – | < 10% | < 10% | < 10% | – | – | – | < 10% | – | –
13 | O=C(O)Cc1ccccc1Nc1c(Cl)cccc1Cl [DICLOFENAC] | – | < 10% | 0.01 µL/min/mg | < 10% | – | 0.01 µL/min/mg | – | < 10% | < 10% | 1 pmol/min | < 10% | < 10% | < 10% | – | – | – | – | – | –

Source: ChEMBL document CHEMBL3526118, “Combination of GSH trapping and time-dependent inhibition assays as a predictive method of drugs generating highly reactive metabolites” (Drug Metab Dispos, 2011)
